Measurements taken from ChEMBL document CHEMBL1629690, “Development of hexadecyloxypropyl tenofovir (CMX157) for treatment of infection caused by wild-type and nucleoside/nucleotide-resistant HIV” (Antimicrob Agents Chemother, 2010).

Tests used:
Assay type in all cases: cell-based
[1] = Cytotoxicity against human dendritic cells after 24 hrs by XTT assay
Summary of the method: (§1)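 Six-concentration growth-inhibition test: 10 to 0.032 μM for the prodrug and TDF, up to 100 μM for TFV, with Triton X-100 run in parallel. Cell lines were split 1:2 the day before and seeded at 5 × 10^3 to 2 × 10^4 cells/well, with adherent lines left overnight. Dendritic cells were derived with GM-CSF/IL-4 for 7 days, then LPS 10 ng/ml for 2 days. Viability was read by XTT.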

PBMC = test: Cytotoxicity against PHA/IL-2-stimulated human PBMC after 24 hrs by XTT assay; summary of the method: as §1
HeLa = test: Cytotoxicity against human HeLa cells after 24 hrs by XTT assay; summary of the method: as §1
CEM-SS = test: Cytotoxicity against human CEM-SS cells after 24 hrs by XTT assay; summary of the method: as §1
[2] = Cytotoxicity against human ME180 cells after 24 hrs by XTT assay; conditions: me-180, 24 h; summary of the method: as §1
[3] = Cytotoxicity against human HuH7 cells after 24 hrs by XTT assay; conditions: huh-7, 24 h; summary of the method: as §1
HepG2 = test: Cytotoxicity against human HepG2 cells after 24 hrs by XTT assay; conditions: hepg2, 24 h; summary of the method: as §1

Measured: Activity

CC(C)OC(=O)OCOP(=O)(CO[C@H](C)Cn1cnc2c(N)ncnc21)OCOC(=O)OC(C)C.O=C(O)/C=C/C(=O)O [TENOFOVIR DISOPROXIL FUMARATE]
Non-toxic: all assays above
